Results on five compounds are retold here after ChEMBL document CHEMBL1131631, “Piperazinyl oxazolidinone antibacterial agents containing a pyridine, diazene, or triazene heteroaromatic ring” (1998).

Values after ≈ are worked out from the molar mass of the structure shown.

What is called MIC is the lowest concentration found to suppress growth. A low value points to inhibition by little substance. As usually defined, the ED50 is the dose at which the effect has come halfway, by size or by number of responders. A high value points to weaker potency.

Experiment [1] relates to Staphylococcus aureus. The experiment is described as follows: Minimum inhibitory concentration against Staphylococcus aureus UC6685. The format is functional. Put shortly:
(§1)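 MIC in µg/mL. S. aureus UC 9213 is methicillin-susceptible, and S. aureus UC 6685 and S. epidermidis UC 12084 are methicillin-resistant. E. faecalis UC 9217 and S. pneumoniae UC 9912 were also tested.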

For experiment [2], the system named is Caco-2. The experiment is described as follows: (§2) permeability assessment across a monolayer of caco-2 cells in absence of GSH in aqueous base. The format is functional, Homo sapiens. (In general: Passage across Caco-2 layers is used to estimate intestinal permeability.)
The test system of a further experiment is Enterococcus faecalis. The experiment is described as follows: Minimum inhibitory concentration against Enterococcus faecalis UC9217. The format is functional. The essentials:
as §1

In experiment [3] the test system is Streptococcus pneumoniae. The experiment is described as follows: MIC activity against Streptococcus pneumoniae UC9912. In kind it is functional. Put shortly:
as §1

Experiment [4] concerns Staphylococcus aureus. Kind of experiment: compound was tested against Staphylococcus aureus UC9213 after po administration. In kind it is functional. Put shortly:
(§3)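 Lethal systemic S. aureus infection in mice, with oral dosing. The ED50 is the dose in mg/kg body weight per dose that reduces mortality by 50%. The 95% confidence limits are −50% and +100% of the nominal value.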

Experiment [5] has as its system Staphylococcus aureus. Kind of experiment: compound was tested against Staphylococcus aureus UC9213 the eperezolid administered positive control expressed as ED50 values. In kind it is functional. The essentials:
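Eperezolid was given orally in the same lethal systemic mouse S. aureus trial as the test agents. The ED50 is the mg/kg/dose that reduces mortality by 50%.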

Experiment [6] deals with Caco-2. The experiment is described as follows: (§4) permeability assessment across […]. In kind it is functional, Homo sapiens.
For experiment [7], the system named is Staphylococcus aureus. Kind of experiment: Minimum inhibitory concentration against Staphylococcus aureus UC9213. In kind it is functional. Put shortly:
as §1

Experiment [8] relates to Caco-2. Kind of experiment: (§5) permeability assessment across a monolayer of caco-2 cells in presence of GSH in aqueous base. In kind it is functional, Homo sapiens.
In experiment [9] the test system is Staphylococcus epidermidis. The experiment is described as follows: Minimum inhibitory concentration against Staphylococcus epidermis UC12084. The format is functional. Put shortly: as §1
The subject of experiment [10] is Streptococcus pneumoniae. The experiment is described as follows: Minimum inhibitory concentration Streptococcus pneumoniae UC9912. In kind it is functional. Put shortly:
as §1

In experiment [11] the test system is Caco-2. The description is as §4. The format is functional.
Experiment [12] relates to Caco-2. Described as §5. In kind it is functional.
Experiment [13] relates to Caco-2. Described as §4. The format is functional. This is another data set of the same source.
Experiment [14] relates to Caco-2. The description is as §2. The format is functional.
Experiment [15] has as its system Mus musculus. The experiment is described as follows: compound was tested against Staphylococcus aureus UC9213 the vancomycin administered (sc) in mouse positive control expressed as ED50 values. The format is functional.
For experiment [16], the system named is Mus musculus. Kind of experiment: Compound was tested against Staphylococcus aureus UC9213 after po administration in mouse. In kind it is functional. The essentials:
as §3

As to `CC(=O)NC[C@H]1CN(c2ccc(N3CCN(c4ccnc(Cl)n4)CC3)c(F)c2)C(=O)O1`, the MIC against Staphylococcus aureus [1] stood at 1 µg/mL (≈ 2.23 µM); with Enterococcus faecalis it was 1 µg/mL (≈ 2.23 µM); in the experiment with Streptococcus pneumoniae [3] it was 0.5 µg/mL (≈ 1.11 µM); in the experiment with Staphylococcus aureus [7] it was 2 µg/mL (≈ 4.46 µM); in experiment [9], 0.5 µg/mL (≈ 1.11 µM). For the same compound, the “[A]” value in the experiment on Caco-2 [2] and in the experiment on Caco-2 [8] was 17 µM in each case. For the same compound, the results for the ED50 with Staphylococcus aureus [4] and with Staphylococcus aureus [5] were 14.6 mg/kg and 1.8 mg/kg, respectively. Also, in the experiment on Caco-2 [6], the “[EA]” value was determined as 50 µM.

`CC(=O)NC[C@H]1CN(c2ccc(N3CCN(c4cccc(Br)n4)CC3)c(F)c2)C(=O)O1`: the MIC is 1 µg/mL (≈ 2.03 µM) with Staphylococcus aureus [1]; 1 µg/mL (≈ 2.03 µM) against Enterococcus faecalis; 2 µg/mL (≈ 4.06 µM) against Staphylococcus aureus [7]; 0.5 µg/mL (≈ 1.02 µM) in the experiment on Streptococcus pneumoniae [10]; 0.5 µg/mL (≈ 1.02 µM) in [9]. The “[A]” value in the experiment on Caco-2 [2] and with Caco-2 [8] was 2.6 µM throughout. The ED50 in the experiment on Staphylococcus aureus [4] is over 20 mg/kg; with Staphylococcus aureus [5] it was 2.7 mg/kg. Besides, the “[EA]” value with Caco-2 [6] turned out to be 50 µM.

With `CC(=O)NC[C@H]1CN(c2ccc(N3CCN(c4cnnc(Cl)c4Cl)CC3)c(F)c2)C(=O)O1`, the figures for the “[EA]” value in the experiment on Caco-2 [11] and with Caco-2 [13] were 50 µM and 0 µM, respectively. Moreover, the “[A]” value with Caco-2 [12] and in the experiment on Caco-2 [14] was 34 µM each time. The MIC against Staphylococcus aureus [1] amounted to 2 µg/mL (≈ 4.14 µM); in the experiment on Enterococcus faecalis it was 2 µg/mL (≈ 4.14 µM); with Staphylococcus aureus [7], 2 µg/mL (≈ 4.14 µM); against Streptococcus pneumoniae [10], 0.5 µg/mL (≈ 1.03 µM); in experiment [9], 1 µg/mL (≈ 2.07 µM). Moreover, the ED50 with Staphylococcus aureus [4] is over 20 mg/kg; in the experiment with Staphylococcus aureus [5] it was 3.2 mg/kg.

As for `CC(=O)NC[C@H]1CN(c2ccc(N3CCN(C(=O)CO)CC3)c(F)c2)C(=O)O1` [EPEREZOLID], the figures for the ED50 in the experiment on Mus musculus [15] and with Mus musculus [16] were 3.9 mg/kg and 1.9 mg/kg, respectively. Further, the MIC in the experiment on Staphylococcus aureus [1] worked out at 1 µg/mL (≈ 2.54 µM); in the experiment with Enterococcus faecalis, 2 µg/mL (≈ 5.07 µM); with Staphylococcus aureus [7], 4 µg/mL (≈ 10.1 µM); against Streptococcus pneumoniae [10] it was 0.5 µg/mL (≈ 1.27 µM); in experiment [9], 0.5 µg/mL (≈ 1.27 µM).

In the case of `CC(=O)NC[C@H]1CN(c2ccc(N3CCOCC3)c(F)c2)C(=O)O1` [LINEZOLID], the values for the ED50 in the experiment on Mus musculus [15] and in the experiment with Mus musculus [16] were 3.9 mg/kg and 5.6 mg/kg, respectively. For the same compound, the lowest concentration to inhibit growth in [9] (MIC) was 1 µg/mL (≈ 2.96 µM).
